Shown are actives, neighbours in structure and some others; about 2.6% of the full set was active somewhere.
CASP6 VEID inh – caspase-6 (human) enzyme inhibition; P55212; purified caspase-6, Z-VEID-R110 cleavage fluorescence; inhibition, % at 12.5 µM; actives 0.53% (n = 350,000); AID 686996;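 active = mean inhibition across replicates at least about 35%, with every replicate also reaching that limit, limit read from the data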
Target sequence (P55212 24-179 limits assumed): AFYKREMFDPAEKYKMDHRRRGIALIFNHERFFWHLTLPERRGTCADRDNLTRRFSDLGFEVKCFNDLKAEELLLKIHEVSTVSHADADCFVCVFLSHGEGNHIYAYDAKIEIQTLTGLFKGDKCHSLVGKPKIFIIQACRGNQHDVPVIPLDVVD
Target sequence (P55212 194-293 limits assumed): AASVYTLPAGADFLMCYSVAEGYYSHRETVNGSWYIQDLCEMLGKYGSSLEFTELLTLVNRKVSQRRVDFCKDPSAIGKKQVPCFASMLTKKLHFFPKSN
UCH37 inh – inhibitors of human deubiquitinating enzyme UCH37 | Q9Y5K5 | purified proteasome/UCH37, Ub-AMC cleavage fluorescence | inhibition, % (no concentration beside the values) | actives 0.33% (n = 330,000) | AID 588478;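 active = mean inhibition over replicate wells above about 20%, limit read from the data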
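Reagent: Ub-AMC substrate; assay system: Proteasome-associated human UCH37 deubiquitinase; controls: no-proteasome and no-compound wells; read-out: % inhibition of Ub-AMC cleavage fluorescence; timing: 30 min preincubation with enzyme, 25 min cleavage at room temperature; signal: AMC fluorescence from Ub-AMC cleavage, excitation 355 nm, emission 460 nm; buffer or medium: Tris-HCl pH 7.4 plus ovalbumin, ATP-MgCl2, DTT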
NSD2 inh – NSD2 (human) methyltransferase inhibition; NSD2 peptide methylation, AlphaScreen, 120 min; inhibition, % at 12.5 µM; actives 0.54% (n = 310,000); AID 743445; in the data active = inhibition above about 50%
SIRT5 inh – inhibitors of human sirtuin-5 desuccinylase; Q9NXA8; Purified SirT5, succinyl-peptide AMC, trypsin-coupled fluorescence; inhibition, % at 15 µM; actives 1.1% (n = 330,000); in the data active = inhibition above about 15%
FGF22 binding – shifts melting point of recombinant human FGF22 | Q9HCT0 | recombinant FGF22 thermal shift, SYPRO orange fluorescence; percent of sucrose octasulfate shift, DMSO zero | activity (Tm shift, normalised), % at 9.99 µM | actives 1.5% (n = 340,000);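 active = mean Tm shift, scaled 0 neutral to 100 positive control, at about 1.3% or above, every replicate too, limit read from the data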
Target sequence (Q9HCT0 whole entry, looked up): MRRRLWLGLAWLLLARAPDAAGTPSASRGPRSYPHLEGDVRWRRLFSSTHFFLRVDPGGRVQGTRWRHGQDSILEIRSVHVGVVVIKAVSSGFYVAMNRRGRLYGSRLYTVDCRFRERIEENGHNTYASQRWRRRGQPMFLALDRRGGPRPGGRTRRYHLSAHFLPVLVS
Numbers stand for hits; n = inactive; x = no result given.

SMILES | CASP6 VEID inh | UCH37 inh | NSD2 inh | SIRT5 inh | FGF22 binding
O=C(CSc1nnc(COc2ccccc2)o1)N1CCOCC1 | n | n | n | 22.7 | n
COC(=O)C1=C(C)N(Cc2ccc(C(F)(F)F)cc2)C(=NCc2ccccc2)NC1c1cccc(F)c1 (configuration not stated) | n | x | x | x | 44
COc1ccc(CNC(=O)c2nc(S(=O)(=O)Cc3ccccc3)ncc2Cl)cc1 | n | n | n | 20.6 | n
C/C(CC(=O)Nc1cc(Cl)ccc1C)=N\NC(=O)C(=O)N1CCCC1 | n | x | n | 28.4 | n
COc1ccc(-c2nc(NC(C)=O)sc2-c2ccc(OC)cc2)cc1 | n | n | n | n | 43
CC(=O)N1c2ccc(Cl)cc2C2C=CCC2C1c1cccc2ccccc12 (configuration not stated) | x | 48 | x | x | x
COc1ccccc1/C=C/C(=O)OCC(=O)Nc1ccccc1Sc1ccccc1 | n | n | n | 17.5 | n
S=c1nn[nH]c2ccccc12 | n | n | n | x | 43
CSc1ncccc1C(=O)N1CCCC(C(=O)c2ccc3ccccc3c2)C1 (configuration not stated) | n | n | n | n | 43
O=S(=O)(NC(CO)Cc1ccccc1)c1cc(Cl)ccc1F (configuration not stated) | n | x | x | n | n
C[C@@H]1CN([C@@H](C)CO)C(=O)c2cc(-c3ccccc3)cnc2O[C@@H]1CN(C)Cc1cccnc1 | n | x | x | n | n
O=C(NC(=S)NCCN1CCOCC1)c1ccc(F)cc1 | n | n | n | n | n
CCCCn1c2nc3ccccc3nc2c2c(=N)oc(C)nc21 | n | n | n | n | n
Cc1ccc2cc(CN(Cc3ccco3)C(=S)NCC3CCCO3)c(=O)[nH]c2c1 (configuration not stated) | x | n | n | x | x
N/C(=N\OC(=O)C1CCCCC1)c1ccc(Br)cc1 | n | n | n | n | n
CCOC(=O)[C@]12CCCC=C1N(CCC1=CCCCC1)C(=O)[C@H](CC(=O)NCCc1ccccc1OC)C2 | n | x | x | n | n
Cc1ccc(NC(=O)C(c2ccccc2)N2CCN(CC(=O)N3CCOCC3)CC2)cc1Cl (configuration not stated) | 47 | n | n | n | n
CCCC[C@H](CC(=O)c1ccccc1)[C@@H](OC(C)=O)C(=O)Oc1c(C(C)C)cccc1C(C)C | x | 25.0 | x | x | n
CCOC(=O)C1=CCN(S(=O)(=O)c2ccc(C)cc2)C1c1ccc(CC)cc1 (configuration not stated) | n | x | x | 15.9 | n
CCN1C(=O)C(CC(=O)Nc2ccccc2)N(Cc2ccccn2)C1=S (configuration not stated) | n | n | n | n | n
Cc1noc(C)c1S(=O)(=O)Nc1ccc2c(c1)CC(=O)N([C@@H](C)CO)C[C@H](C)[C@@H](CN(C)CC1CCCCC1)O2 | n | x | x | x | n
C[C@@H]1CN([C@H](C)CO)C(=O)c2cc(Br)cnc2O[C@H]1CN(C)C(=O)c1ccccc1F | n | x | x | n | n
Cc1ccc(NC2=NCC(=O)N2C2CCCC2)cc1C | n | n | n | n | n
CC(c1nccs1)N(C)c1nc2nonc2nc1NC1CC1 (configuration not stated) | n | n | n | n | n
O=C(NC[C@H]1CC[C@@H]2[C@@H](CN2S(=O)(=O)c2ccccc2[N+](=O)[O-])O1)Nc1ccccc1 | n | x | x | n | x
SMILES | CASP6 VEID inh | UCH37 inh | NSD2 inh | SIRT5 inh | FGF22 binding
O=C(NC1CCS(=O)(=O)C1)c1cccc(Br)c1 (configuration not stated) | n | n | n | 17.3 | n
NN=C(c1ccccc1)c1cc(Cl)ccc1N | x | n | x | x | x
CNC(=O)C[C@H]1CC[C@@H]2[C@@H](COc3ccc(NC(=O)c4cccc(F)c4)cc3C(=O)N2C)O1 | n | x | x | n | n
Cc1nc2ccc(NS(=O)(=O)c3c(F)cc(F)cc3Br)cc2s1 | 40 | n | n | n | n
CCc1ccc(NC(=O)C2CCCN(S(=O)(=O)c3cnc[nH]3)C2)cc1 (configuration not stated) | x | n | x | x | x
CC(=O)Nc1ccc(C(=O)OCc2ccc(F)cc2)cc1 | n | n | n | n | 43
COC(=O)C[C@H]1CC[C@@H]2[C@@H](COc3ccc(NC(=O)Cc4cccs4)cc3C(=O)N2C)O1 | n | x | x | n | n

Bioassay records deposited in PubChem BioAssay by several laboratories.
